According to ChEMBL document CHEMBL1128527, “Modification of receptor selectivity and functional activity in cholecystokinin peptoid ligands” (J Med Chem, 1995):
Each block holds one compound with its values, some of them ahead of it. Active and inactive are the calls of the source. No cut-off for these calls is given here. Numbered stars: 1 amine (or outer) side, 2 acyl side, 3 side chain; on linkers, the order of the positions; unused ones are H or OH. Square brackets hold non-standard residues; d marks the D form. Side chains are listed from the residue outwards. Peptide text beside a SMILES is read from it. * marks the point of attachment. NMeF = CN[C@@H](Cc1ccccc1)C(=O)O; NH(2-Me-phenyl) = Cc1ccccc1N*; CO = O=C([*:1])[*:2]

Experiments:
Cavia porcellus [1] = species: Cavia porcellus; assay: mCCK-8 contraction induced by 30 uM in vitro, normalized to CCK-8 (1 uM); format: functional
Outline: (§1)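 Isolated guinea pig gallbladder. Contraction produced by test compound at 30 μM is expressed relative to CCK-8 (1 μM).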

[2] = biological target: T1, Cholecystokinin receptor type A (Homo sapiens, UniProt P32238); assay: Compound was evaluated for the [Ca2+] mobilization innstably transfected CHO-K1 cell lines expressing human Cholecystokinin type A receptor; format: cell-based
T1 sequence (P32238 whole entry): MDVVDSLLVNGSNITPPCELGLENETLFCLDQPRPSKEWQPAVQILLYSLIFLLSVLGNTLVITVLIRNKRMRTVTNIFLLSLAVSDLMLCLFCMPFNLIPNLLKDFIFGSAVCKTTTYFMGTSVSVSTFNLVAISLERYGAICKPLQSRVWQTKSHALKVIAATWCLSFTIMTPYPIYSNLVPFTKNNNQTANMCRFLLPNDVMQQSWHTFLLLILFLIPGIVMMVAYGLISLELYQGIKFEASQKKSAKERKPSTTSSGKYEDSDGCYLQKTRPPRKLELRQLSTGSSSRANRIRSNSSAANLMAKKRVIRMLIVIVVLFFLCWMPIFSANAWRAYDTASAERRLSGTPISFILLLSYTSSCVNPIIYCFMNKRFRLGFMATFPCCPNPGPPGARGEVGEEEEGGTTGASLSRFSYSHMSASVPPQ

[3] = biological target: T2, Cholecystokinin receptor type A (Cavia porcellus) (UniProt Q63931); assay: The compound was evaluated for the contraction as % of CCK-8 maximum against Cholecystokinin type A receptor in guinea pig gallbladder
T2 sequence (whole entry): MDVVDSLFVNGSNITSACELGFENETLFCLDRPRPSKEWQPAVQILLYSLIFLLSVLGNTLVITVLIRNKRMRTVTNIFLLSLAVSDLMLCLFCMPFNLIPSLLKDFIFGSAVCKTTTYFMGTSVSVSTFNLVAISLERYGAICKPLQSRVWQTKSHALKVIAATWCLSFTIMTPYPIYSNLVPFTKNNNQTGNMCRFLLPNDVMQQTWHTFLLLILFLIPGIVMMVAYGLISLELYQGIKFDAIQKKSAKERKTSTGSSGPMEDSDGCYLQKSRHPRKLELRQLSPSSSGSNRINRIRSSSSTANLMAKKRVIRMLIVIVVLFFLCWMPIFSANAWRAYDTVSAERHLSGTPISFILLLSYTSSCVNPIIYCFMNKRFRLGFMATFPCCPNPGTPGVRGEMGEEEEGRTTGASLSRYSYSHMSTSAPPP

[4] = biological target: T1, Cholecystokinin receptor type A; assay: In vitro displacement of [125I]BH-CCK-8 from cDNA of human Cholecystokinin type A receptor expressed in CHO-K1 cells; format: cell-based
Cavia porcellus [5] = species: Cavia porcellus; assay: In vitro concentration required to induce contraction of isolated GPGB; format: functional
Outline: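 Isolated guinea pig gallbladder contraction. pEC50 (−log EC50 ± SD) assayed in triplicate.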

Rattus norvegicus [6] = assay: Compound was evaluated for the maximal reduction in feeding achieved at 1 uM/kg dose(ip); format: functional
Outline: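 Conditioned male Long-Evans rats fasted 100 min, dosed ip at 1 μmol/kg in propylene glycol (1 mL/kg), then given an oral saline preload (0.9%, 8 mL/kg). Liquid diet offered 20 min later. Maximal reduction of feeding is the mean of 8–10 animals, normalized to the vehicle pretreatment-day intake.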

Rattus norvegicus [7] = assay: Compound was evaluated for the dose(ip) required to achieve half-maximal inhibition of feeding at 30 min in rats; format: functional; conditions: 0.5 h
Outline: (§2)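 Male Long-Evans rats (225–300 g) conditioned 2 weeks to a liquid diet. Animals fasted 100 min, then given test compound ip in propylene glycol (1 mL/kg) followed at once by an oral saline preload (8 mL/kg). Diet offered 20 min later and intake measured at 30 min. ED50 is the dose giving half-maximal inhibition; 8–10 rats per dose, normalized to each rat's pretreatment-day response.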

[8] = biological target: T3, Gastrin/cholecystokinin type B receptor (Homo sapiens, UniProt P32239)
T3 sequence (P32239 whole entry): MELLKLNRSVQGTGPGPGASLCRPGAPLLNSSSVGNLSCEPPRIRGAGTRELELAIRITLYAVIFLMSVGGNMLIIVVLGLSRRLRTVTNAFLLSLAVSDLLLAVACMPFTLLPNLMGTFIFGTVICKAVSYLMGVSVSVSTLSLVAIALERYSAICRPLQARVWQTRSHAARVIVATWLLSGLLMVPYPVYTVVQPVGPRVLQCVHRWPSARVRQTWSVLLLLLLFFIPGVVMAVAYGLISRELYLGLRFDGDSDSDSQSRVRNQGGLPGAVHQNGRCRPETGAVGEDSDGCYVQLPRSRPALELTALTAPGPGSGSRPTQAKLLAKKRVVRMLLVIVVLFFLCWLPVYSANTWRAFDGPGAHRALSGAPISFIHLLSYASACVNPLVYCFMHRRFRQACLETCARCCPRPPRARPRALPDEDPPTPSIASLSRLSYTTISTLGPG

Cavia porcellus [9] = species: Cavia porcellus; assay: The compound was evaluated for the pKB, single dose pA2 against Cholecystokinin type A receptor in guinea pig gallbladder; format: functional
Outline: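 Isolated guinea pig gallbladder. Antagonism against CCK-8 is expressed as pKB, a single-dose pA2.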

Cavia porcellus [10] = species: Cavia porcellus; assay: mCCK-8 contraction induced by 30 uM in vitro, normalized to CCK-8 (1 uM); IA = 'inactive'; format: functional; outline: as §1
Rattus norvegicus [11] = assay: The compound was evaluated for the dose(ip) required to achieve half-maximal inhibition of feeding at 30 min in rats; format: functional; conditions: 0.5 h; outline: as §2
Rattus norvegicus [12] = assay: The compound was evaluated for the maximal reduction in feeding achieved at 1 uM/kg dose(ip); format: functional; conditions: in the assay text read “0.5 umol/kg” for “1 uM/kg”
Cavia porcellus [13] = species: Cavia porcellus; assay: The compound was evaluated for contraction as % of CCK-8 maximum against Cholecystokinin type A receptor in guinea pig gallbladder
Cavia porcellus [14] = species: Cavia porcellus; assay: mCCK-8 contraction induced by 30 uM in vitro, normalized to CCK-8 (1 uM); IA ='inactive'; format: functional; outline: as §1
Rattus norvegicus [15] = assay: Compound was evaluated for the dose(ip) required to achieve half-maximal inhibition of feeding at 30 min in rats.; format: functional; conditions: 0.5 h; outline: as §2
[16] = biological target: T3, Gastrin/cholecystokinin type B receptor; assay: Compound was evaluated for the [Ca2+] mobilization innstably transfected CHO-K1 cell lines expressing human Cholecystokinin type B receptor; format: cell-based
[17] = biological target: T4, Gastrin/cholecystokinin type B receptor (Homo sapiens) (UniProt P32239)
T4 sequence (whole entry): T3 sequence (P32239 whole entry)

IC50 [8]: 224 nM | IC50 [4]: 60.3 nM
Structure (SMILES): Cc1ccccc1NC(=O)NCCCC[C@@H](CNC(=O)CCC(=O)O)NC(=O)[C@@](C)(Cc1c[nH]c2ccccc12)NC(=O)OC1C2CC3CC(C2)CC1C3 (stereo not given in full)
pKB (Cavia porcellus [9]): 7 | Activity (Cavia porcellus [10]): inactive

IC50 [8]: 7080 nM | IC50 [4]: 724 nM
Structure (SMILES): Cc1ccccc1NC(=O)NCCCC[C@@H](CNC(=O)CCC(=O)O)NC(=O)[C@](C)(Cc1c[nH]c2ccccc12)NC(=O)OC1C2CC3CC(C2)CC1C3 (stereo not given in full)
Activity (Cavia porcellus [14]): inactive

IC50 [8]: 20 nM | EC50 [2]: 3.16 nM | EC50 [16]: 2510 nM | IC50 [4]: 12 nM | EC50 (Cavia porcellus [5]): 27.5 nM | pKB [17]: 7.7
Structure (SMILES): Cc1ccccc1NC(=O)NCCCC[C@H](CNC(=O)[C@@](C)(Cc1c[nH]c2ccccc12)NC(=O)OC1C2CC3CC(C2)CC1C3)NC(=O)CCC(=O)O (stereo not given in full)
ED50 (Rattus norvegicus [15]): 0.03 µmol/kg | contraction, % of CCK-8 max (Cavia porcellus [13]): 72% | Max inhibition (Rattus norvegicus [6]): 59%

Continued, compound first:

Structure (SMILES): C[C@](Cc1c[nH]c2ccccc12)(NC(=O)OC1[C@H]2C[C@@H]3C[C@@H](C[C@H]1C3)C2)C(=O)NC[C@H](NC(=O)CCC(=O)O)c1ccccc1 (stereo not given in full) [CI-988]
Activity (Cavia porcellus [1]): 24%

Structure (SMILES): CC(=O)N[C@@H](Cc1c[nH]c2ccccc12)C(=O)N[C@@H](CCCCNC(=O)Nc1ccccc1C)C(=O)N[C@@H](CC(=O)O)C(=O)N(C)[C@@H](Cc1ccccc1)C(N)=O (Ac-WK([CO-NH(2-Me-phenyl)])D[NMeF]-NH2)
EC50 [2]: 3.98 nM | contraction, % of CCK-8 max [3]: 105% | IC50 [4]: 20 nM | EC50 (Cavia porcellus [5]): 1.58 nM | max inhibition (Rattus norvegicus [6]): 67% | ED50 (Rattus norvegicus [7]): 0.01 µmol/kg

Structure (SMILES): CSCC[C@H](NC(=O)[C@H](Cc1ccc(OS(=O)(=O)O)cc1)NC(=O)[C@@H](N)CC(=O)O)C(=O)NCC(=O)N[C@@H](Cc1c[nH]c2ccccc12)C(=O)N[C@@H](CCSC)C(=O)N[C@@H](CC(=O)O)C(=O)N[C@@H](Cc1ccccc1)C(N)=O [SINCALIDE]
ED50 (Rattus norvegicus [11]): 0.027 µmol/kg | Activity (Cavia porcellus [1]): 100% | max inhibition (Rattus norvegicus [12]): 95%

Structure (SMILES): Cc1ccccc1NC(=O)NCCCC[C@H](CNC(=O)[C@](C)(Cc1c[nH]c2ccccc12)NC(=O)OC1C2CC3CC(C2)CC1C3)NC(=O)CCC(=O)O (stereo not given in full)
IC50 [8]: 178 nM | contraction, % of CCK-8 max (Cavia porcellus [13]): 83% | IC50 [4]: 229 nM | EC50 (Cavia porcellus [5]): 832 nM
